Sampled rows, rich in hits. Any-hit rate of the full collection: about 2.6%.
EP2 antag: human EP2 receptor antagonists, primary screen, TR-FRET cAMP, C6 glioma cells. Prostaglandin E2 receptor EP2 subtype (Homo sapiens), P43116. inhibition, % at 25 µM. hit rate 0.52% among 260,000. C6 glioma cells expressing human EP2; cells stimulated with saturating PGE2;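 active = percent inhibition above 40 after rounding to a whole number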;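 note: rat C6 glioma host cells with rolipram phosphodiesterase inhibitor present; the protocol text gives 20 µM as final concentration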
Target sequence (P43116 whole entry, looked up): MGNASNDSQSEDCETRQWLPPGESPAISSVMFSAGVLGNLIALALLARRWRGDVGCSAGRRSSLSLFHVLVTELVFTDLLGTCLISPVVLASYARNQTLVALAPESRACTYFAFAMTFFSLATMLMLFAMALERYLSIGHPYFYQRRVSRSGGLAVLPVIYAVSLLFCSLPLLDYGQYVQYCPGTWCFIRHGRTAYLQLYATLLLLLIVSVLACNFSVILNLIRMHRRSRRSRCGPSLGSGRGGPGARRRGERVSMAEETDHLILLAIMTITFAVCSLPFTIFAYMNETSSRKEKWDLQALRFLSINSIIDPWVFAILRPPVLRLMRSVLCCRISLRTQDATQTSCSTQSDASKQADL
MC4R antagonist: MC4R antagonists of cAMP signaling, primary screen, cell-based, TR-FRET, antagonist arm of biased-ligand search; Melanocortin receptor 4 (Homo sapiens), P32245; MC4R-expressing cells, MTII-stimulated cAMP, LANCE TR-FRET; inhibition, % at 6.5 µM; hit rate 0.48% among 360,000; AID 540295, 2011;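 active = inhibition above its plate's cutoff, the mean of tested wells on that plate plus 3 SD, cut at about 29% in these data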;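 note: 0% = Melanotan II alone and 100% = Melanotan II plus saturating MCL0020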
Target sequence (P32245 whole entry, looked up): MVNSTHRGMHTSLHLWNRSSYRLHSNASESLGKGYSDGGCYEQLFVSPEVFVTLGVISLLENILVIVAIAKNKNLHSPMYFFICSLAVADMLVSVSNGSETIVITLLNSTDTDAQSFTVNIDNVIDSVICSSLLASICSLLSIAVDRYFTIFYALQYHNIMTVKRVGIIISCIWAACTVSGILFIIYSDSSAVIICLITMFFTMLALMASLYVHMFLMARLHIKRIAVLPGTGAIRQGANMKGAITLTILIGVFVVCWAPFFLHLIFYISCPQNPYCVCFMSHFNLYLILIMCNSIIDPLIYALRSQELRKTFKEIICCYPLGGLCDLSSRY
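material = U2OS cells stably expressing human melanocortin 4 receptor (MC4R) | also added = Melanotan II challenge | dosing = single nominal compound dose of 6.5 µM | detection = TR-FRET with Eu-cAMP and labeled anti-cAMP, 671 nm | replication = singlicate | timing = compound 30 min, challenge 1 h, detection 1 h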
T cell modulator: modulators of CD8 T cell-vesicle binding, primary screen, mouse 2C CD8+ T cells, flow cytometry. hit rate 0.068% among 330,000. 2C CD8+ T cell-vesicle binding; stronger effect = lower value. response (vesicle binding), % at 7 µM;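 active = response, share of CD8 T cells binding vesicles, and their 90th percentile fluorescence all below set limits, cut at about 80% in these data, passing the limit was not always enough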;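 note: values below 100% mean blocked vesicle binding to the CD8+ T cells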
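Incubation: binding step 1.5 h, 37 °C, antibody labelling 20 min, ice; system: murine 2C transgenic CD8+ T lymphocytes; technique: cytometric PE anti-B7-1 and Alexa647 anti-CD8 signals after 1% paraformaldehyde fixation; also added: QL9-charged Drosophila Ld/ICAM-1/B7-1 vesicles; control set: naked versus QL9-loaded vesicles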
MC4R barr agon: MC4R agonists recruiting beta-arrestin, primary screen, cell-based, luminescence, agonist arm of biased-ligand search; Melanocortin receptor 4 (Homo sapiens), P32245; U2OS MC4R beta-arrestin complementation; percent of melanotan II response, DMSO zero; activation, % at 8.9 µM; hit rate 0.98% among 360,000;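 active = activation above a per-plate cutoff, the mean activation of sample wells on that plate plus 3 SD, cut at about 8% in these data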
EP2 mod: EP2 receptor modulators, cAMP readout, primary screen, cell-based, HTRF cAMP, PGE2 stimulation; EP2-expressing cells, cAMP HTRF FRET, PGE2 co-stimulation; Prostaglandin E2 receptor EP2 subtype (Homo sapiens), P43116; AID 940, 2007; induction, % at 25 µM; hit rate 0.83% among 260,000;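 active = compounds whose cAMP rise, as percent of the full-agonist control response, exceeds 60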;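 note: rat C6 glioma line stably carrying human EP2 under a CMV promoter; the protocol text gives 20 µM as final concentration; 100% = response of wells given 1 µM PGE2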
Granule exo inh: LAMP-1 surface exposure blockers, TALL-104 cells – cell-based, flow cytometry, MLPCN library, primary screen; TALL-104 LAMP-1 surface exposure; cells stimulated with thapsigargin and PMA; inhibition, % at 10 µM; hit rate 0.66% among 360,000;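 active = inhibition above about 55%, limit read from the data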
* marks the source's active call; other numbers are inactive results; ! = a repeat was not active.

Results for Cc1nc(N2CCN(S(=O)(=O)c3ccc(F)cc3)CC2)c2c(-c3cccs3)csc2n1 ?
EP2 antag: 2.1; MC4R antagonist: 12.4; T cell modulator: 413.2; MC4R barr agon: 0.4; EP2 mod: 32.7; Granule exo inh: 0.5

Results for O=C(NCc1cccc(CNC(=O)C(=O)NCc2ccco2)c1)C(=O)NCc1ccco1 ?
EP2 antag: 4.3; MC4R antagonist: -1.0; T cell modulator: 555.6; MC4R barr agon: 9.6*; EP2 mod: -39.5; Granule exo inh: -1.6

How did CC1=C(C#N)c2nc(N)c(C#N)c(C)c2/C1=C\c1ccc(C)cc1 do in these assays?
EP2 antag: 39.7*!; T cell modulator: 471.6; EP2 mod: -111.0

Results for Cc1cccc(C)c1-n1nnnc1-c1nc2cc(Br)ccc2[nH]c1=O ?
Granule exo inh: 77.4*

What do the screens show for `COc1ccc(Nc2nc3ccccc3nc2-n2nc(C)cc2C)cc1`?
EP2 antag: 9.5; MC4R antagonist: 13.5; T cell modulator: 159.6; MC4R barr agon: -2.6; EP2 mod: 65.3*; Granule exo inh: 1.6

How did CN1CCC[C@H](C(=O)OCC(=O)[C@]2(O)CC[C@@H]3[C@H]4CCC5=CC(=O)CC[C@@]5(C)[C@@H]4[C@@H](O)C[C@]32C)C1 do in these assays?
EP2 antag: 52.8*; EP2 mod: 10.3

How did COCCn1c(-c2ccc(OC)cc2)cnc1N do in these assays?
EP2 antag: 1.4; MC4R antagonist: 0.1; T cell modulator: 182.0; MC4R barr agon: -2.4; EP2 mod: 0.0; Granule exo inh: -2.1

How did CCOc1ccc(NS(=O)(=O)c2ccc(OCC(=O)NCc3ccncc3)cc2)cc1 do in these assays?
MC4R antagonist: 7.3; T cell modulator: 269.8; MC4R barr agon: -3.3; Granule exo inh: 43.3

What do the screens show for `CC(C)CC(=O)NC(=S)Nc1ccc(N2CCN(C(=O)c3cccs3)CC2)cc1`?
EP2 antag: 6.2; MC4R antagonist: 1.4; T cell modulator: 995.4; MC4R barr agon: -3.2; EP2 mod: -7.6; Granule exo inh: 2.6

How did COc1ccc(Cl)cc1NC(=O)Cn1nnc(C(=O)NCc2ccc3c(c2)OCO3)c1N do in these assays?
MC4R antagonist: 3.7; T cell modulator: 320.9; MC4R barr agon: 8.6*; Granule exo inh: 4.6

What do the screens show for `O=C(c1cccc2ncccc12)N1CCCC(c2ncncc2-c2ccncc2)C1` (configuration not stated)?
EP2 mod: -5.5

How did COc1ccc(/C=C/C(=O)N2CCCc3ccccc32)cc1 do in these assays?
EP2 antag: 4.7; MC4R antagonist: 9.6; T cell modulator: 642.3; MC4R barr agon: 1.6; EP2 mod: 26.6; Granule exo inh: -5.1

What do the screens show for `O=C(COC(=O)Cc1ccsc1)NCc1ccc(Cl)cc1`?
EP2 antag: 8.5; MC4R antagonist: 3.6; T cell modulator: 424.7; MC4R barr agon: -1.0; EP2 mod: 9.8; Granule exo inh: -2.0

Results for Cc1ccc(C)c(C(C)NC(=S)NCc2ccc(F)cc2)c1 (configuration not stated) ?
MC4R antagonist: -3.8; T cell modulator: 202.9; MC4R barr agon: 8.2*; Granule exo inh: -3.7

Results for Nc1c(Cl)cc(C2=NCCn3c2c2ccc([N+](=O)[O-])cc2[n+]3[O-])cc1Cl ?
MC4R antagonist: 4.4; T cell modulator: 227.4; MC4R barr agon: -2.6; Granule exo inh: 82.2*

Results for Cc1ccc(S(=O)(=O)N(Cc2ccc(Cl)cc2)c2ccccc2C(=O)O)cc1 ?
MC4R antagonist: 1.2; T cell modulator: 270.4; MC4R barr agon: 1.2; Granule exo inh: 6.3

How did Cc1ccc(C(=O)N/N=C/c2ccc(-c3cccc(Cl)c3)o2)cn1 do in these assays?
EP2 antag: 3.3; MC4R antagonist: 1.1; T cell modulator: 875.7; MC4R barr agon: -2.7; EP2 mod: -37.2; Granule exo inh: 4.7

What do the screens show for `O=C(CCNc1ccc(Br)cc1)c1cccc([N+](=O)[O-])c1`?
EP2 antag: -0.4; MC4R antagonist: 7.5; T cell modulator: 311.9; MC4R barr agon: 0.5; EP2 mod: -12.8; Granule exo inh: 86.5*

What do the screens show for `CCNc1nc(NC(C)C)nc(SCCOC(=O)c2ccccc2)n1`?
EP2 antag: 3.5; MC4R antagonist: 7.4; T cell modulator: 347.0; MC4R barr agon: 0.9; EP2 mod: 61.4*; Granule exo inh: -2.6

How did CCc1nc(NCc2ccccc2)c(C#N)c2c1CCCC2 do in these assays?
EP2 antag: 2.0; MC4R antagonist: 13.6; T cell modulator: 491.9; MC4R barr agon: -0.1; EP2 mod: 63.8*; Granule exo inh: -1.3

Results for CCOc1ccc2[nH]c(=O)c(CN(Cc3cccs3)C(CC)c3nnnn3C3CCCC3)cc2c1 (configuration not stated) ?
EP2 antag: 5.9; EP2 mod: 62.5*

What do the screens show for `COc1ccc(OC)c(Nc2nc(N)nc(CCl)n2)c1`?
EP2 antag: 9.2; MC4R antagonist: 10.1; T cell modulator: 432.6; MC4R barr agon: 9.2*; EP2 mod: -21.5; Granule exo inh: 30.7

Results for COc1ccccc1NC(=O)Nc1nnc(Cc2ccccc2F)s1 ?
MC4R antagonist: 1.7; T cell modulator: 878.4; MC4R barr agon: 3.2; Granule exo inh: -17.1

What do the screens show for `CC1CC(C)CN(c2ccc(C(=O)NCc3ccc4c(c3)OCO4)cc2[N+](=O)[O-])C1` (configuration not stated)?
EP2 antag: 10.8; MC4R antagonist: -0.1; T cell modulator: 305.6; MC4R barr agon: -1.4; EP2 mod: -5.5; Granule exo inh: -0.1

How did NS(=O)(=O)c1ccc(N=Nc2ccc(O)c3ncccc23)cc1 do in these assays?
MC4R antagonist: 0.9; T cell modulator: 148.2; MC4R barr agon: -4.0; Granule exo inh: 2.7

What do the screens show for `Cc1ccc(NC(=O)Cn2nnc(C(=O)NCc3ccc4c(c3)OCO4)c2N)cc1`?
MC4R antagonist: -1.4; T cell modulator: 387.6; MC4R barr agon: 1.9; Granule exo inh: -2.0

How did CC(C)c1ccc(NC(=O)COc2ccccn2)cc1 do in these assays?
EP2 antag: 95.0*; MC4R antagonist: 2.8; T cell modulator: 741.5; MC4R barr agon: 1.0; EP2 mod: -16.5; Granule exo inh: 0.8

Results for O=C(N/N=C/c1ccc2c(c1)OCO2)c1sc2cccc(Cl)c2c1Cl ?
EP2 antag: 16.2; MC4R antagonist: 3.1; T cell modulator: 118.6; MC4R barr agon: 8.3*; EP2 mod: -45.2; Granule exo inh: -7.9

Bioassay records: PubChem, several laboratories
